Reference: the EternaBench riboswitch data

Test system: MS2 coat protein
Assay: apparent Kd, MS2 coat protein; higher = weaker binding; RNA-MaP array; FMN 200 µM where present
Summary of the method: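 Designs were transcribed by stalled E. coli RNA polymerase on Illumina sequencing-chip clusters. They were titrated with SNAP-549-labelled MS2 coat protein from 0.7 or 1.5 nM, doubling to 3 µM, in 100 mM Tris-HCl pH 7.5, 80 mM KCl, 4 mM MgCl2, BSA, DTT, yeast tRNA and Tween-20, without and then with constant ligand. The apparent Kd is the median of filtered per-cluster fits after normalisation of green signal to red-channel RNA signal and control-cluster median Fmax.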

[1] = designed as: OFF switch for flavin mononucleotide, no ligand
[2] = ligand present: flavin mononucleotide, designed as: OFF switch for flavin mononucleotide
[3] = designed as: ON switch for flavin mononucleotide, no ligand
[4] = ligand present: flavin mononucleotide, designed as: ON switch for flavin mononucleotide

Sequence | apparent Kd [1] [nM] | apparent Kd [2] [nM] | apparent Kd [3] [nM] | apparent Kd [4] [nM]
AAUGUUUUCAUAGGAUAUUGACUUUUAUUUAUUCAAGAAGGAUGAUAACAUGAGGAUCACCCAUGUUAAAAUGGAUUAACUAGU | 16.1 | 26.6 | – | –
AAUUAACAUGAGGAUCACCCAUGUCGUAUUAUGGGAGGAUAUACGUGGACCGUAGUCCGCGUAGAAGGCCUAAUUA | – | – | 36.6 | 18
AAUUAACAUGAGGAUCACCCAUGUGAGGAUAUGGUAUUACUUGGACAGCUAUGAUCUACCAGAAGGCACAUCUA | 24.4 | 44.8 | – | –
AAUUAACUCACAGGAUAUAGCAGAGGUCGAGUGUACUUACAGGCGACGAGGCUAGAAGGGUGACCACAUGAGGAUCACCCAUGU | – | – | 621 | 103
AAUUAGGUCACAGGAUAUACAACAACCAAUGCUGUAGAAGGGUGACACAUACUUAGCUGACAUGAGGAUCACCCAUGUAACCAC | – | – | 31.4 | 8.87
AAUUAGGUCACAGGAUAUACAACAACCAAUGCUGUAGAAGGGUGACACAUUCUUUGCUGACAUGAGGAUCACCCAUGUAACCAC | – | – | 69.3 | 11.2
AAUUAGUGAGGAUAUACGGGAGGGAGGGAGGGAGGGAGGGAGUAGAAGGCACAUGAGGAUCACCCAUGUAAUUA | 15.1 | 22.7 | – | –
AAUUAUUAUUGAGGAUAUCGUAGUGAAACACUACGAGAAGGCGGUAUAAACAUGAGGAUCACCCAUGUGAGCCUGAUGCUUAUG | 28.9 | 58.9 | – | –
AAUUAUUAUUGAGGAUAUCGUAUUGAAAUAAUAUGAGAAGGCGGGAUAAACAUGAGGAUCACCCAUGUGAGCCUGAUGCUUGUG | 16.6 | 16.3 | – | –
AAUUCACAUGAGGAUCACCCAUGUCAGGAUAUGGUUUCACGUGUUUCGGUGCUUGAGGCCAGAAGGGACAGCUA | 67 | 98.6 | – | –
AAUUCACAUGAGGAUCACCCAUGUGAGGAUAUGGUUUCGCUGGCCGUAGCCAGUGGAACCAGAAGGCGCGUGAU | 56.5 | 65.2 | – | –
AAUUGACACGUAGGAUAUCGCUCUUAAUUAACACGAGAAGGACGUACAUGAGGAUCACCCAUGUUAAAUGGUGUAGAUUAGUUG | 219 | 599 | – | –
AAUUUAAUACAUGAGGAUCACCCAUGUAAUACUUGUAAGAUCAAGGAUAUCAGCUCGAUUAGAGCUGAGAAGGUGAUCACAUGU | – | – | 73.1 | 204
AAUUUACAGCUAGGAUAUACAUGAGGAUCACCCAUGUAAUGAUCGGAUCUUAUGAUCGUAUCAGUGUAGAAGGAGCAAAUAAGA | 12.3 | 21.3 | – | –
AAUUUACAUGAGGAUCACCCAUGUGAGGAUAUAUAUAUAUGUUUGUUAUUGCGUGUGUGUAGAAGGCGCGUGAU | 17.6 | 16.3 | – | –
AAUUUGGAGGGAGGAUAUACAUGAGGAUCACCCAUGUAGCCUAACACGGCUCUCAAUUUCCAAGUGUAGAAGGCCCAACGUGUU | 13.6 | 48.8 | – | –
ACAAAUCAUGUAGGAUAUCGAUUGCGUCGCGAUCGAGAAGGACAAGAGGGUCACCCUUGUACAUGAGGAUCACCCAUGUCAUGA | 193 | 120 | – | –
ACAAAUGGAGGAUAUACAUGAGGAUCACCCAUGUAUAUCCUACAUAUGUGAUAAAAAUGUAGAAGGCCAUUUGA | 11.6 | 10.8 | – | –
ACAAAUUACUACCAGACAUGAGGAUCACCCAUGUCUCCACCCAGAAGGGCGACUCUGAGCACAGCGCAGGAUAUGGGUGUUCCA | – | – | 59.8 | 13.5
ACAAGAUCAGGAUAUACAUGAGGAUCACCCAUGUAUAUCCAAAAAGGGCCUUCUACAUGUAGAAGGGAUCUUGU | 13.1 | 12.6 | – | –
ACAAGAUCAGGAUAUACAUGAGGAUCACCCAUGUAUUUCAAAAAAAAACUUUCUUUAUGUAGAAGGGAUCUUGU | 14.7 | 13.5 | – | –
ACACAACAUGAGGAUCACCCAUGUCAGGAUAUGCAGAACAAGAACAAGACAAGACAGAGCAGAAGGGACAACAC | 39.4 | 35.6 | – | –
ACACAUGAGGAUCACCCAUGUAGCUGACGUCUGCGCCAGCCACAGGAUAUACGGCAACACAAACCGUAGAAGGGUGAUAAACAC | – | – | 114 | 23
ACAGCAGUAGGAUAUACAUCACCAUCCGACCGUUGAUUUCAACAUGAGGAUCACCCAUGUAGAAGGGCUAGUUG | 93.2 | 65.7 | – | –
ACAGUUGAAGCAGGAUAUGUACAUGAGGAUCACCCAUGUUGUCUGAGCGACUGGGAGUGCUAGCUACAGAAGGGCUUUACGACC | 12.9 | 77 | – | –
ACAUAAAUUCGAGGAUAUCGGUGAAAUAAUUUACGAGAAGGCGAUAAUAGUUAUAAACUUAUAGACAUGAGGAUCACCCAUGUA | – | – | 31.6 | 32.4
ACAUAGCGAGGAUAUACAUGAGGAUCACCCAUGUGGUGGCGGUUACGGUAGGACUAGUGUAGAAGGUGCCAUGG | 418 | 424 | – | –
ACAUAUAUUCGAGGAUAUCGGUGAUAAAUUUUACGAGAAGGCGAUAAAAGAUAUAAUCUUAUAGACAUGAGGAUCACCCAUGUA | – | – | 27.3 | 27.1
